Screening data (PubChem BioAssay)
MC4R ag barr: MC4R agonists recruiting beta-arrestin, primary screen, cell-based, luminescence, agonist arm of biased-ligand search. U2OS MC4R beta-arrestin complementation; percent of melanotan II response, DMSO zero. activation, % at 8.9 µM. 360,000 tested, 0.98% active;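 active means activation above a per-plate cutoff, the mean activation of sample wells on that plate plus 3 SD, cut at about 8% in these data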
Target sequence (P32245 whole entry, looked up): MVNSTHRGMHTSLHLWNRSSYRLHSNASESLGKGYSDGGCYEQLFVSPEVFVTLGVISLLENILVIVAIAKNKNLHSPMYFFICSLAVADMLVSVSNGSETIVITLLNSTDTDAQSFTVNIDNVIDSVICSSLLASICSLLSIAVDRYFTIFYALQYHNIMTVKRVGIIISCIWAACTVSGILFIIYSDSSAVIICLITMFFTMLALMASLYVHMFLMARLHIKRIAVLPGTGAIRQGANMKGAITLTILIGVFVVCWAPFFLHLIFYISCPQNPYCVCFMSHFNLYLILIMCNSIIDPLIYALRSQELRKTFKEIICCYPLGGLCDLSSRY
MsrA inh: bovine MsrA enzyme inhibitors, primary screen, biochemical, absorbance, HTS | AID 651718, 2012 | 360,000 tested, 0.75% active | inhibition, % at 15.5 µM | purified bovine MsrA, absorbance read-out | Methionine sulfoxide reductase A (Bos taurus);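 further: 0% = vehicle wells with enzyme and 100% = reference inhibitor wells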
bovine MsrA act: bovine MsrA enzyme activators, primary screen, biochemical, absorbance, HTS | AID 602163, 2012 | purified bovine MsrA, absorbance read-out | 360,000 tested, 0.3% active | activation, % at 10.6 µM | Methionine sulfoxide reductase A (Bos taurus); in the data active means activation above about 7.5%;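 further: 0% = vehicle and 100% = reference activator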
MC4R antagonist: MC4R antagonists of cAMP signaling, primary screen, cell-based, TR-FRET, antagonist arm of biased-ligand search; Melanocortin receptor 4 (Homo sapiens), P32245; MC4R-expressing cells, MTII-stimulated cAMP, LANCE TR-FRET; inhibition, % at 6.5 µM; 360,000 tested, 0.48% active; AID 540295, 2011;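 active means inhibition above its plate's cutoff, the mean of tested wells on that plate plus 3 SD, cut at about 29% in these data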;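 further: 0% = Melanotan II alone and 100% = Melanotan II plus saturating MCL0020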
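Assay system: U2OS-MC4R stable cell line; Also added: Melanotan II; Technique: Eu-cAMP/anti-cAMP TR-FRET, emission 671 nm; Times: 30-min compound, 1-h challenge, 1-h detection, room temperature.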
MsrA inh confirm: bovine MsrA inhibitors, retest, confirmation, biochemical, absorbance, HTS; purified bovine MsrA, absorbance read-out; inhibition, % at 15.5 µM; 2,300 tested, 41% active; shares compounds with MsrA inh;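 further: coupled to thioredoxin reductase with NADPH and selenocystamine and DMSO as substrate; 0% = vehicle only and 100% = full effect of reference inhibitor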
* marks the source's active call; other numbers are inactive results; nt = no result shown. An excerpt weighted towards active compounds, which were near 2.3% of everything screened. Unless noted, no stated cut-off is given here; in the data, active means inhibition above about 4.5%; inactive means the rest.

SMILES	MC4R ag barr	MsrA inh	bovine MsrA act	MC4R antagonist	MsrA inh confirm
CCOc1ccc(C(=O)N/N=C/c2ccc(-c3ccc(S(=O)(=O)Nc4ncccn4)cc3)o2)cc1	-2	6.0*	-6	-5	4.9*
O=C(O)c1ccc(NS(=O)(=O)c2ccc3c(c2)C(=O)c2ccccc2C3=O)cc1	-1	24*	-8	-7	15*
CCC(C)(C)n1nnnc1C(c1ccc2ncccc2c1)N1CCN(Cc2ccc3c(c2)OCO3)CC1 (stereo unspecified)	1	1	-10	-5	nt
Cc1cccc(NC(=O)c2cccc(NC(=O)c3ccco3)c2)c1	1	-1	-2	1	nt
CC(=O)C(Sc1ncnc2c1nnn2-c1ccc(F)cc1)C(=O)N(C)C (stereo unspecified)	nt	5.7*	nt	nt	3
Cc1ccc(-c2nnc(Nc3ccc(C(=O)N(C)C)cc3)c3ccccc23)cc1S(=O)(=O)NCC1CCCO1 (stereo unspecified)	0	4.7*	-3	8	3
COc1ccccc1-c1cc2nc(NCCOc3ccccc3)ccn2n1	-1	2	-3	-5	nt
COC(=O)[C@@]1(Sc2ccc(C)cc2)CC(=O)N(c2ccc3c(ccn3C)c2)[C@@H]1c1ccccc1	nt	0	-3	nt	nt
CCOC(=O)c1cccc(S(=O)(=O)N(CCO)Cc2cc3cc(OC)c(OC)cc3[nH]c2=O)c1	-2	5.1*	-6	5	2
Cc1cc(C)cc(NC(=O)C2CCCN(c3nc(C)cc(C)n3)C2)c1 (stereo unspecified)	1	0	0	15	nt
CC(=O)N(C)c1ccc(N=Nc2ccc3ncccc3c2)cc1	-1	5.3*	-3	-9	4.9*
CC1Cc2ccccc2N1C1=NS(=O)(=O)c2ccccc21 (stereo unspecified)	-1	2	-1	-1	nt
Nc1nc2nccc(-c3ccc(Cl)cc3)n2n1	0	5.2*	-5	4	2
O=C1COc2cc(ccc2[N+](=O)[O-])Oc2ccc(cc2Cl)C(=O)CCCCO1	-2	5.2*	-6	10	5.1*
Cc1nn2c(=O)cc(CSc3ccccc3NC(=O)c3ccccc3F)nc2s1	-3	4.7*	-5	6	3
CCN(CC)c1ccc(C(=O)OCC(=O)Nc2ccccc2-c2ccccc2)cc1	0	5.8*	-8	17	3
COc1ccc(/C=N/Nc2cc(=O)n(C)c(=O)n2C)cc1OC	1	4.7*	-8	3	4.7*
O=C(NCc1ccccc1Cl)c1ccccc1Oc1ccccc1	-4	0	-2	9	nt
O=C(N/N=C\c1c[nH]c2ccccc12)c1ccc(O)cc1	-1	5.3*	-5	0	4
CC(=O)c1ccc(OCc2cn(CC(=O)c3ccc(O)cc3)nn2)c(C)c1	-2	1	-3	4	nt
Cc1ccnc(NC(=O)c2ccc(C(=O)c3ccccc3)cc2)c1	1	0	-1	10	nt
O=C1NC(=S)N/C1=C/C=C/c1ccccc1	0	4.7*	-4	-2	3
CC(=O)Nc1ccc(/C=N/NC(=S)NC(C)C)cc1	3	8.9*	-1	-8	4
O=C(Cn1cnc2c(cnn2-c2ccc(F)cc2)c1=O)N1CCN(c2ccccc2F)CC1	-1	0	-10	0	nt
O=C(NN=Cc1ccc(O)cc1)C(=O)NN=Cc1ccc(O)cc1	-3	6.1*	0	1	2
SMILES	MC4R ag barr	MsrA inh	bovine MsrA act	MC4R antagonist	MsrA inh confirm
CC1(C)CC(N2CCN(c3ccccc3)CC2)=CC(=[N+]2CCCC2)C1	-1	5.5*	-5	2	5.0*
O=C(N/N=C/C=C/c1ccc([N+](=O)[O-])cc1)c1cccs1	-2	2	-1	-4	nt
CC(=O)N1c2ccccc2NC2=C(C(=O)CCC2)C1c1ccco1 (stereo unspecified)	3	4.9*	-17	-2	3
O=C(O)c1cc(N/N=C/C=C/c2ccccc2)ccc1Cl	-3	5.1*	-5	-2	4
Cc1ccc(C(=O)N2CCc3ccccc3C2)cc1S(=O)(=O)N1CCOCC1	-3	-1	-2	7	nt
Cc1nc2cc(-c3sccc3-n3cccc3)nn2c(C)c1C	1	8.2*	-11	-3	7.1*
CC(C)n1cc(/C=N/Nc2ccc(C(=O)O)cc2)c2ccccc21	-2	5.5*	-2	-13	4
COc1ccc(NC(=O)c2sc3nc(N4CCCC4)c4c(c3c2N)CC(C)(C)OC4)cc1	-2	5.3*	-2	13	3
Nc1cc2sc(-c3ccc(C(=O)O)cc3)nc2cc1Cl	-1	5.5*	-3	13	4
Cc1cc2nc(N3C(=O)CNC3=S)sc2cc1C	-3	7.7*	-6	1	4.9*
O=C(N=C1c2ccccc2CN1c1ccc(F)cc1)c1ccc(Cl)nc1	-2	1	-2	15	nt
COC(=O)[C@]12CCCCC=C1N(CCc1ccc(OC)c(OC)c1)C(=O)[C@H](CC(=O)N1CCCC1)C2	nt	0	nt	nt	nt
COc1ccc(NC(=O)c2cccc3ccccc23)cc1OC	-1	1	0	10	nt
c1ccc(N2CCN(c3nc(-c4ccccn4)nc4ccccc34)CC2)cc1	-3	4	-9	6	nt
O=C(COC(=O)[C@H](Cc1ccccc1)NC(=O)c1cccs1)NC1CC1	-1	0	-5	21	nt
O=C(Nc1ccc(-c2nc3ccccc3o2)cc1)c1ccc(N2CCOCC2)c([N+](=O)[O-])c1	1	0	1	16	nt
COc1cc(/C=N/Nc2nc(N3CCCC3)nc(N3CCCC3)n2)ccc1O	2	5.2*	-13	-4	2
O=C(O)CC1SC(N/N=C/c2ccc(Br)cc2)NC1=O (stereo unspecified)	-4	4.9*	-6	-10	2
Cc1nn2c(=O)cc(CSc3ccccc3NC(=O)c3ccccc3)nc2s1	-2	17*	2	-2	13*
COc1ccc(CC(=O)n2[nH]c(=O)cc(C)c2=O)cc1OC	-1	-1	-4	11	nt
Cc1ccc(C2NC(=S)NC3=C2C(=O)CC(C)(C)C3)cc1 (stereo unspecified)	0	4.8*	5	-8	1
COc1ccc(NC(=O)C(=O)NCCN2CCN(C(=O)c3ccc(C(C)(C)C)cc3)CC2)cc1	1	1	0	16	nt
NS(=O)(=O)c1ccc(-c2ccc(/C=N/NC(=O)c3ccccc3O)o2)cc1	-1	4.9*	-5	-7	4
Cc1ccc(Cl)cc1NC1=C/C(=N\S(=O)(=O)c2cccs2)c2ccccc2C1=O	-5	5.6*	2	19	8.2*
OCCNCCCCSc1ccc(Cl)cc1	-1	-1	-3	5	nt
CC(C)(C)c1cc(Br)c(O)c(N=Nc2ccc(S(=O)(=O)N3CCOCC3)cc2)c1	-2	1	-6	6	nt
COc1ccc2nc(Nc3ccc4c(c3)OCO4)sc2c1	3	1	-3	-8	nt
Cc1ccccc1CC1S/C(=N/N=C/c2ccco2)NC1=O (stereo unspecified)	nt	3	nt	nt	nt
